Source: PubChem BioAssay
Dyrk1A ADPGlo = Dyrk1A (rat) kinase inhibition. Q63470. ADP-Glo luminescence, NFATc1 peptide. inhibition, % at 12.5 µM. hit rate 0.43% among 310,000;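 note: plate controls were vehicle with enzyme for no effect and no enzyme for full effect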
NSD2 inh = blocks human histone methyltransferase NSD2. O96028. NSD2 peptide methylation, AlphaScreen, 120 min. inhibition, % at 12.5 µM. hit rate 0.54% among 310,000. AID 743445
SR-BI uptake up = SR-BI HDL lipid transfer activation. activation, % at 12.5 µM. hit rate 0.096% among 320,000. AID 504775. CHO ldlA[mSR-BI] cells, DiI-HDL uptake fluorescence, 3 h; 100 = double the neutral-control signal;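 active = mean replicate activation of at least 60% and every replicate at or above 60%; inconclusive = mean or all-replicate condition met, but not both; inactive = mean below 60% and not all replicates reaching 60%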;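 note: 0% = median plate neutral-control signal and 100% = twice that signal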
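Test system: SR-BI-overexpressing, LDLR-lacking CHO cells; Also added: labelled HDL, 10 µg/mL; Measured by: bottom-read cell fluorescence after medium removal, ex 550/em 595 nm; Timing: 3 h uptake period with compound, 37 °C; Buffer or medium: F12, 0.5% BSA, 25 mM HEPES; Doses: single compound concentration, delivered by pin transfer.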
CDK5 inh = inhibitors of human CDK5/p35 kinase; Q00535+Q15078; Recombinant CDK5/p35, ADP-Glo luminescence, 60 min; inhibition, % at 10 µM; hit rate 0.01% among 330,000;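 active = highest replicate inhibition of at least 50% and at least 75% of replicates reaching 50%; inconclusive = only one of the two criteria met; inactive = both criteria failed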;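 note: plate controls were DMSO neutral control for no effect and GW8510 at 10 µM for full effect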
SR-BI HDL uptake = blocks mouse SR-BI lipid uptake from DiI-HDL; inhibition, % at 12.5 µM; ldlA[mSR-BI] CHO cells, DiI-HDL uptake fluorescence, 3 h; hit rate 0.96% among 320,000;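 active = mean replicate inhibition of at least 70% and a set share of replicates each scoring 70 or more; inconclusive = meets just one of the two criteria; inactive = fails both criteria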;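 note: 0% = median of neutral control wells and 100% = median of positive control wells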
dFosB act = activators of mouse delta FosB homodimer. P13346. purified delta FosB, TAMRA-CDK5 oligo fluorescence polarization; percent of positive-control signal above neutral wells. activation, % at 25 µM. hit rate 0.99% among 340,000;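 active = mean activation above about 17%, with every replicate also reaching it, limit read from the data, passing the limit was not always enough; inconclusive = only one of the two conditions met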
An asterisk follows results filed as active; ? = inconclusive; . = no result given. This is a sample that favours compounds with a hit; in the whole collection about 2.5% have one here. Cut-off read from the data, not from the text of the source, unless noted: active = inhibition above about 50%; inactive = the rest.

SMILES	Dyrk1A ADPGlo	NSD2 inh	SR-BI uptake up	CDK5 inh	SR-BI HDL uptake	dFosB act
CCN(CC)CC(O)Cn1c(C)c(-c2ccccc2)c2cc([N+](=O)[O-])ccc21 (centres undefined)	-2	9	-89	2	89*	10
Cc1ccc(N/N=C(\C#N)C(N)=S)c(C)c1	0	9	-77	0	77*	1
O=C(NCCN1CCOCC1)C(=O)c1c[nH]c2ccccc12	6	2	.	1	.	4
Cc1ccc(SCC(=O)N=C2NC(=O)CS2)cc1	0	0	6	0	-6	-8
COc1ccc(C(CC(=O)O)c2cc(OC)c(OC)c(OC)c2)cc1OC (centres undefined)	-4	-1	430*	1	-430	-6
O=C(COC(=O)c1cc(Br)ccc1O)Nc1ccc2c(c1)OCCO2	-3	-1	6	-2	-6	23*
COc1ccc(Nc2cc(C)c3ccc(O)cc3n2)cc1	46	-4	.	-1	.	14
CCOc1ccccc1C1c2[nH]c3ccccc3c2C[C@H]2C(=O)N(C3CCN(Cc4ccccc4)CC3)CC(=O)N12 (some centres undefined)	-4	32	-21	0	21	63*
CC1CCCCN1C(=O)COC(=O)c1cc(Cl)c2c(c1)OCO2 (centres undefined)	.	.	12	0	-12	3
Cc1c(C(=O)Nc2ccc(F)c(F)c2)oc2ccc(S(=O)(=O)N3CCCCC3)cc12	.	-2	-75	0	75*	-22
COc1ccc(C2=Nn3c(nnc3-c3ccncc3)SC2)cc1OC	28	.	-20	2	20	88*
Oc1ccccc1/C=N/NC(=S)NC1CC2CC1C1C=CCC21 (centres undefined)	.	3	-85	2	85*	-11
COc1ccc(C(=O)Nc2oc(-c3ccccc3)c(-c3ccccc3)c2C#N)cc1OC	-12	-2	-82	0	82*	-15
CCc1cccc(NC(=O)C2CCN(S(=O)(=O)c3ccc4[nH]c(=O)ccc4c3)CC2)c1	-2	.	9	-4	-9	-2
O=C(Nc1ccc(-c2cn3c(n2)SCC3)cc1)c1ccc2c(c1)OCO2	.	5	-82	2	82*	-7
COc1cc(C(=O)NC2CCCCC2)ccc1OCc1ccc(Cl)cc1Cl	-2	-3	-76	0	76*	11
COC(C[C@@H]1O[C@H]1C(=O)COCc1ccccc1)OC	.	.	12	2	-12	1
CC(C)CC(=O)N1CCC(O)(CS(=O)(=O)Cc2ccc(Cl)cc2)CC1	-1	.	6	0	-6	-2
O=C(NCC(c1ccccc1)c1ccccc1)[C@H](Cc1c[nH]c2ccccc12)NC1(C(=O)NC2CCCCC2)CCCCCC1	.	-1	.	.	.	.
O=C(Cn1cnc2c(nnn2-c2cccc(F)c2)c1=O)Nc1ccc2c(c1)OCCO2	6	11	34	-2	-34	?
CC(C)CNC(=O)c1ccc2c(c1)C(=O)N(Cc1ccco1)C2=O	0	0	-2	1	2	-1
COc1ccc(C(O)c2nc(-c3ccc4ccccc4c3)cs2)cc1 (centres undefined)	.	10	.	.	.	.
O=C(COC(=O)c1ccc(OC(F)F)cc1)Nc1ccc2c(c1)OCCO2	.	1	.	.	.	.
Cc1ccc(C(=O)c2cc([N+](=O)[O-])ccc2N2CCOCC2)c(C)c1	8	3	-81	-3	81*	-10
Cc1c(OC(C)C(=O)NCc2cccnc2)ccc2c3c(c(=O)oc12)CCCC3 (centres undefined)	.	-1	-33	.	33	-13
CC[n+]1c(/C=C/C=C/N(C(C)=O)c2ccccc2)sc2ccccc21	20	25	-19	3	19	43*
CCOC(=O)C1CCCN(c2c(NCCc3ccc(Cl)cc3)c(=O)c2=O)C1 (centres undefined)	-11	-2	19	2	-19	-3
CC(=O)c1ccccc1NC(=O)c1ccc(N2CCCC2=O)cc1	-9	0	-56	3	56	-28
COc1cc(C(=O)Nc2nc3ccc(C)cc3s2)ccc1OCc1c(C)noc1C	-6	3	-56	1	56	?
O=[N+]([O-])c1ccc(O)c(Nc2ncnc3ccccc23)c1	1	-4	39	0	-39	-1
